Assay results: ChEMBL document CHEMBL1131618, “Synthesis, activity, and structure--activity relationship studies of novel cationic lipids for DNA transfer” (1998)

Experiments:
[1] = system: HeLa; assay: Luciferase activity in human Hela cells; format: functional
Method in brief: (§1)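 5×10^4 cells plated in DMEM at 37 °C, 5% CO2, and transfected after 24 h at 50/70% confluency in serum-free medium. CMV-luciferase plasmid mixed with cationic lipid in 75 mM NaCl final, four lipid:DNA ratios, added dropwise, triplicates. Serum added to 10% at 2 h, then 44 h more. Lysate supernatant read with 10 s luminometer counting. Value at optimal ratio.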

[2] = system: NIH3T3; assay: Luciferase activity in mouse fibroblasts NIH3T3 cells.; format: functional; method in brief: as §1
[3] = system: NIH3T3; assay: Compound was tested for the impact of introduction of molecular probe as side chain entity in the linker position on expression of luciferase in transfected NIH3T3 cells (RLU = luciferase activity in relative light units (RLU)/10 s for 10E3 plated cells); format: functional, Mus musculus; method in brief: as §1
[4] = system: CV1 cells (Cercopithecus aethiops); assay: Compound was tested for the impact of introduction of molecular probe as side chain entity in the linker position on expression of luciferase in transfected CV1 cells (RLU = luciferase activity in relative light units (RLU)/10 s for 10E3 plated c ells)
[5] = system: HeLa; assay: Compound was tested for the impact of introduction of a side chain entity in the linker position on expression of luciferase in transfected HeLa cells (RLU = luciferase activity in relative light units (RLU)/10 s for 10E3 plated cells); format: functional, Homo sapiens; method in brief: as §1
[6] = system: NIH3T3; assay: Compound was tested for the impact of introduction of a side chain entity in the linker position on expression of luciferase in transfected NIH3T3 cells (RLU = luciferase activity in relative light units (RLU)/10 s for 10E3 plated cells); format: functional, Mus musculus; method in brief: as §1
[7] = system: HeLa; assay: Compound was tested for the impact of linker length on expression of luciferase in transfected HeLa cells (RLU = luciferase activity in relative light units (RLU)/10 s for 10E3 plated cells); format: functional, Homo sapiens; method in brief: as §1
[8] = system: CV-1; assay: Compound was tested for luciferase activity in Monkey CV1 Cell Lines; format: functional, Cercopithecidae
Method in brief: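 CV1 cells (5×10^4) plated in MEM at 37 °C, 5% CO2, and transfected after 24 h at 50/70% confluency in serum-free medium. CMV-luciferase plasmid mixed with lipid in 75 mM NaCl final, four lipid:DNA ratios, triplicates. 10% serum added at 2 h, then 44 h more. Lysates counted 10 s. Value reported at optimal ratio.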

[9] = system: HeLa; assay: Compound was tested for the impact of polyamine geometry on expression of luciferase in transfected HeLa cells (RLU = luciferase activity in relative light units (RLU)/10 s for 10E3 plated cells); format: functional, Homo sapiens; method in brief: as §1
[10] = system: NIH3T3; assay: Compound tested for the impact on expression of luciferase in transfected NIH3T3 cells (RLU = luciferase activity in relative light units (RLU)/10 s for 10E3 plated cells); format: functional, Mus musculus; method in brief: as §1
[11] = system: HeLa; assay: Compound was tested for the impact of the length of the lipid on expression of luciferase in transfected HeLa cells (RLU = luciferase activity in relative light units (RLU)/10 s for 10E3 plated cells); format: functional, Homo sapiens; method in brief: as §1
[12] = system: NIH3T3; assay: Compound was tested for the impact of the length of the lipid on expression of luciferase in transfected NIH3T3 cells (RLU = luciferase activity in relative light units (RLU)/10 s for 10E3 plated cells); format: functional, Mus musculus; method in brief: as §1

| Structure (SMILES) | Luciferase activity [1] [RLU 10s-1] | Luciferase activity [2] [RLU 10s-1] | RLU [10] | also measured |
| --- | --- | --- | --- | --- |
| CCCCCCCCCCCCCCCCCCN(CCCCCCCCCCCCCCCCCC)C(=O)[C@H](CCCCN)NC(=O)CNCCCNCCCCNCCCN | 700000 | 10000000 |  |  |
| CCCCCCCCCCCCCCCCCCN(CCCCCCCCCCCCCCCCCC)C(=O)C(CCCCNC(=O)CCCCC1SC[C@@H]2NC(=O)N[C@H]12)NC(=O)CNCCCNCCCCNCCCN (stereo partly drawn) |  |  |  | RLU [3]: 5400000; RLU [4]: 160000 |
| CCCCCCCCCCCCCCCCCCN(CCCCCCCCCCCCCCCCCC)C(=O)C(CCCCNC(=O)OCc1ccccc1Cl)NC(=O)CNCCCNCCCCNCCCN (stereo not drawn) | 1400000 | 30000000 |  | RLU [5]: 1400000; RLU [6]: 30000000 |
| CCCCCCCCCCCCCCCCCCN(CCCCCCCCCCCCCCCCCC)C(=O)CCCCCNC(=O)CNCCCNCCCCNCCCN | 3500000 |  |  | RLU [7]: 3500000 |
| CCCCCCCCCCCCCCCCCCN(CCCCCCCCCCCCCCCCCC)C(=O)C(CCCCNC(=O)CCCC[C@H]1SC[C@@H]2NC(=O)N[C@@H]21)NC(=O)CNCCCNCCCCNCCCN (stereo partly drawn) |  | 5400000 |  | Luciferase activity [8]: 160000 RLU 10s-1 |
| CCCCCCCCCCCCCCCCCCN(CCCCCCCCCCCCCCCCCC)C(=O)CNC(=O)CNCCN(CCN)CCN | 130000 | 20000000 | 20000000 | RLU [9]: 130000 |
| CCCCCCCCCCCCCCCCCCN(CCCCCCCCCCCCCCCCCC)C(=O)CNCCCN(CCCN)CCCCN(CCCN)CCCN |  |  | 59000000 |  |
| CCCCCCCCCCCCCCCCCCN(CCCCCCCCCCCCCCCCCC)C(=O)CNCCCNCCCCNCCCN | 2600000 | 2000000 | 2000000 | RLU [7]: 2600000 |
| CCCCCCCCCCCCCCCCCCN(CCCCCCCCCCCCCCCCCC)C(=O)C(CCC(=O)O)NC(=O)CNCCCNCCCCNCCCN (stereo not drawn) |  |  |  | RLU [5]: 15000000; RLU [6]: 63000000 |
| CCCCCCCCCCCCCCCCCCN(CCCCCCCCCCCCCCCCCC)C(=O)[C@H](CCC(=O)O)NC(=O)CNCCCNCCCCNCCCN | 15000000 | 63000000 |  |  |
| CCCCCCCCCCCCCCCCCCN(CCCCCCCCCCCCCCCCCC)C(=O)CNC(=O)CNCCN(CCCN)CCCCN(CCCN)CCCN | 580000 | 68000000 |  |  |
| CCCCCCCCCCCCCCCCCCN(CCCCCCCCCCCCCCCCCC)C(=O)CNC(=O)CNCCCNCCCCNCCCN |  |  | 54000000 | RLU [5]: 10000000; RLU [7]: 2400000; RLU [9]: 2400000; RLU [11]: 890000; RLU [6]: 200000000; RLU [3]: 26000000; RLU [12]: 44000000; RLU [4]: 7000 |
| CCCCCCCCCCCCCCCCCCN(CCCCCCCCCCCCCCCCCC)C(=O)CNCCN(CCN)CCN |  | 1500000 | 1500000 |  |
| CCCCCCCCCCCCCCCCCCN(CCCCCCCCCCCCCCCCCC)C(=O)C(N)CCCN=C(N)N (stereo not drawn) | 4700 | 8700 |  | RLU [5]: 4700; RLU [6]: 8700 |
| CCCCCCCCCCCCCCCCCCN(CCCCCCCCCCCCCCCCCC)C(=O)C(CCCN=C(N)N)NC(=O)CNCCCNCCCCNCCCN (stereo in doubt; form 2) | 8200000 | 11000000 |  |  |
| CCCCCCCCCCCCCCCCCCN(CCCCCCCCCCCCCCCCCC)C(=O)C(CCCC/N=C(\S)Nc1ccc(-c2c3ccc(=[N+](C)C)cc-3oc3cc(N(C)C)ccc23)c(C(=O)[O-])c1)NC(=O)CNCCCNCCCCNCCCN (stereo not drawn) [CATIONIC LIPID] |  | 1200000 |  | Luciferase activity [8]: 130000 RLU 10s-1; RLU [3]: 1200000; RLU [4]: 130000 |
